Source: ChEMBL document CHEMBL6134765, “Rapid identification of novel indolylarylsulfone derivatives as potent HIV-1 NNRTIs via miniaturized CuAAC click-chemistry-based combinatorial libraries” (RSC Med Chem, 2025)

What was measured:
[1] = target: Human immunodeficiency virus type 1 reverse transcriptase (Human immunodeficiency virus 1) (UniProt Q72547); assay: Inhibition of recombinant HIV-1 reverse transcriptase at 0.66 mM incubated for 1 hr by ELISA relative to control
Outline: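 Each library compound was tested directly as the crude click mixture (diluted in DMSO to 2 mM per well) against HIV-1 RT at 0.66 mM, using an ELISA-based RT kit following the kit protocol. Blank controls held DMSO, TBTA, CuSO4·5H2O and sodium ascorbate. Inhibition is expressed as a percentage.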

[2] = system: Human immunodeficiency virus 1; assay: Antiviral activity against wild-type HIV-1 IIIB infected in human MT4 cells incubated for 5 days by spectrophometry based MTT assay; format: functional, organism-based; settings: Human immunodeficiency virus 1, IIIB, MT4, 120 h
Outline: (§1)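 MTT protection assay in MT-4 cells infected with HIV-1 IIIB or HIV-2 ROD. EC50 is the compound concentration giving 50% protection of the cultures against virus-induced cytotoxicity.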

[3] = system: Human immunodeficiency virus 2; assay: Antiviral activity against HIV-2 ROD infected in human MT4 cells incubated for 5 days by spectrophotometry based MTT assay; format: functional, organism-based; settings: Human immunodeficiency virus 2, ROD, MT4, 120 h; outline: as §1
[4] = Cytotoxicity against human MT4 cells assessed as reduction in cell viability incubated for 5 days by MTT assay; format: toxicity, cell-based; settings: time 5 day
Outline: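 Mock-infected MT-4 cultures were read by MTT for cell viability. CC50 is the concentration that reduces viability by 50%.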

[5] = Selectivity index, ratio of CC50 for cytotoxicity against human MT4 cells to EC50 for antiviral activity against wild-type HIV-1 IIIB infected in human MT4 cells; format: toxicity, cell-based; settings: read-out: Ratio CC50/EC50
Outline: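 Selectivity index is calculated as CC50 (mock-infected MT-4, MTT) divided by EC50 (HIV-1 IIIB protection of MT-4, MTT).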

[6] = system: Human immunodeficiency virus 1; assay: Antiviral activity against HIV-1 harboring L100I mutant infected in human MT4 cells assessed as inhibition of virus induced cytotoxicity incubated for 5 days by spectrophometry based MTT assay; format: functional, organism-based; settings: Human immunodeficiency virus 1, MT4, 120 h
Outline: (§2)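 MT-4 cells (from Dr. N. Yamamoto, Yamaguchi University) infected with single-mutant (L100I, K103N, Y181C, Y188L, E138K) or double-mutant (F227L/V106A; RES056 = K103N/Y181C) HIV-1 strains. Protection against virus-induced cytotoxicity was read by the MTT method. EC50 is the concentration giving 50% protection of the cell cultures.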

[7] = system: Human immunodeficiency virus 1; assay: Antiviral activity against HIV-1 harboring K103N mutant infected in human MT4 cells assessed as inhibition of virus induced cytotoxicity incubated for 5 days by spectrophometry based MTT assay; format: functional, organism-based; settings: Human immunodeficiency virus 1, MT4, 120 h; outline: as §2
[8] = system: Human immunodeficiency virus 1; assay: Antiviral activity against HIV-1 harboring Y181C mutant infected in human MT4 cells assessed as inhibition of virus induced cytotoxicity incubated for 5 days by spectrophometry based MTT assay; format: functional, organism-based; settings: Human immunodeficiency virus 1, MT4, 120 h; outline: as §2
[9] = system: Human immunodeficiency virus 1; assay: Antiviral activity against HIV-1 harboring Y188L mutant infected in human MT4 cells assessed as inhibition of virus induced cytotoxicity incubated for 5 days by spectrophometry based MTT assay; format: functional, organism-based; settings: Human immunodeficiency virus 1, MT4, 120 h; outline: as §2
[10] = system: Human immunodeficiency virus 1; assay: Antiviral activity against HIV-1 harboring E138K mutant infected in human MT4 cells assessed as inhibition of virus induced cytotoxicity incubated for 5 days by spectrophometry based MTT assay; format: functional, organism-based; settings: Human immunodeficiency virus 1, MT4, 120 h; outline: as §2
[11] = system: Human immunodeficiency virus 1; assay: Antiviral activity against HIV-1 harboring F227L/V106A double mutant infected in human MT4 cells assessed as inhibition of virus induced cytotoxicity incubated for 5 days by spectrophometry based MTT assay; format: functional, organism-based; settings: Human immunodeficiency virus 1, MT4, 120 h; outline: as §2
[12] = system: Human immunodeficiency virus 1; assay: Antiviral activity against HIV-1 harboring RES056 mutant infected in human MT4 cells assessed as inhibition of virus induced cytotoxicity incubated for 5 days by spectrophometry based MTT assay; format: functional, organism-based; settings: Human immunodeficiency virus 1, MT4, 120 h; outline: as §2

Row | Structure (SMILES) | inhibition [1] [%] | EC50 [2] [µM] | EC50 [3] [µM] | CC50 at 120 h [4] [µM] | selectivity ratio [5] | EC50 [6] [µM] | EC50 [7] [µM] | EC50 [8] [µM] | EC50 [9] [µM] | EC50 [10] [µM] | EC50 [11] [µM] | EC50 [12] [µM]
1 | Cc1cc(C)cc(S(=O)(=O)c2c(C(=O)NCc3cn(CSc4ccccc4)nn3)[nH]c3ccc(Cl)cc23)c1 | > 85 | 0.04 | > 221 | > 221 | > 5510 | 0.15 | 0.24 | 0.67 | 15.8 | 0.18 | 0.81 | > 221
2 | Cc1cc(C)cc(S(=O)(=O)c2c(C(=O)NCc3cn(CCc4ccccc4)nn3)[nH]c3ccc(Cl)cc23)c1 | > 85 | 0.15 | > 4.69 | 162 | 1080 | 1 | 0.54 | 2.51 | > 162 | 0.87 | 4.33 | > 4.69
3 | Cc1cc(C)cc(S(=O)(=O)c2c(C(=O)NCc3cn(CC(=O)Nc4ccc(F)cc4)nn3)[nH]c3ccc(Cl)cc23)c1 | > 85 | 0.087 | > 16.2 | 16.2 | 188 | 0.53 | 2.78 | 1.07 | 14.1 | 0.56 | 5.09 | > 16.2
4 | Cc1cc(C)cc(S(=O)(=O)c2c(C(=O)NCc3cn(Cc4cccc(C#N)c4)nn3)[nH]c3ccc(Cl)cc23)c1 | > 85 | 0.062 | > 166 | 166 | 2680 | 0.34 | 1.24 | 1.1 | > 35.3 | 0.35 | 2.96 | > 166
5 | Cc1cc(C)cc(S(=O)(=O)c2c(C(=O)NCc3cn(CC(=O)Nc4ccc(C(F)(F)F)cc4)nn3)[nH]c3ccc(Cl)cc23)c1 | > 85 | 0.11 | > 17 | 17 | 148 | 0.59 | 1.72 | > 7.41 | 0.4 | 2.22 | > 17 | > 17
